Assay outcomes as filed in PubChem.
Sampled rows, rich in hits. Any-hit rate of the full collection: about 3.5%.
MrgX1 ag: activates human MrgX1 receptor signaling | Q96LB2 | MrgX1-HEK293 cells, Fluo-4 calcium fluorescence, agonist mode; hits give high values | B-score at 10 µM | 310,000 tested, 0.44% active;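 active means calcium response B-score plate-corrected fluorescence ratio at least 3 library SD, with starting fluorescence B-score inside 5 SD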
Target sequence (Q96LB2 whole entry, looked up): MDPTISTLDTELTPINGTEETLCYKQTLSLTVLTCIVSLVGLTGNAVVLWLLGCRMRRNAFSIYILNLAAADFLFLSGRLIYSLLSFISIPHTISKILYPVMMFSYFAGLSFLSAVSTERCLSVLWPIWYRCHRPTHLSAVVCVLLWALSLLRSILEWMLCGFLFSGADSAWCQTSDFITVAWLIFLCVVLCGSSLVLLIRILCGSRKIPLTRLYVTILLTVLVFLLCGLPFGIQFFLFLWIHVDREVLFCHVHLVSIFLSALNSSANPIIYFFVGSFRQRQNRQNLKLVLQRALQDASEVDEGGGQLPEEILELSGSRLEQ
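System: HEK293 cells stably expressing human MrgX1 receptor; Dosing: test compound in the initial addition of three; Schedule: overnight plating, then 30 min 37 °C plus 30 min room-temperature dye loading; Detection: kinetic calcium dye fluorescence, Fluo-4 NW; Controls: per-plate positive and negative controls for Z′ factor.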
MrgX1 antag: human MrgX1 receptor antagonism, primary screen | Q96LB2 | 310,000 tested, 1.3% active | MRGX1-HEK293 calcium flux, Fluo-4, BAM8-22 antagonism; hits give low values | B-score at 10 µM;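 active means calcium-response B-score plate-corrected more than 3 library SD below zero, starting fluorescence within 5 deviations, no agonist response on first addition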;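 further: peak minus trough fluorescence over baseline after final BAM8-22 challenge near maximal dose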
RGS4 pot: RGS4 potentiation or activation. HEK293 M3R/inducible RGS4, carbachol calcium flux Fluo4; hits give low values. B-score at 10 µM. 310,000 tested, 0.92% active. AID 463111;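 active means B-score of the integrated calcium signal more than 4 SD below the library mean, with starting fluorescence not abnormally high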;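 further: negative B-score means reduced calcium response which marks RGS4 activation or potentiation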
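System: HEK293 FlpIn-TREx cells, stable M3R, doxycycline-inducible RGS4. Timing: overnight RGS4 induction, 30 min dye load 37 °C, 20 min compound RT. Also added: carbachol, ECmax concentration. Measured by: Fluo4 fluorescence kinetic imaging of calcium. Evaluation: integrated calcium ratio converted to B score.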
MrgX1 allo act: human MrgX1 positive allosteric modulation, primary screen. Q96LB2. MrgX1-HEK293, Fluo-4 calcium flux, FDSS; hits give high values. B-score at 10 µM. 310,000 tested, 0.63% active. AID 588675;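 active means plate-corrected calcium response at least 3 library SD above typical, normal starting fluorescence, not activating the receptor alone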;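 further: compound read alongside a low EC10 to EC30 dose of BAM8-22 agonist; peak minus trough fluorescence over baseline measured at the second addition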
RGS4 block: human RGS4 inhibition; HEK293 M3R/RGS4 inducible, Fluo-4 calcium flux; hits give high values; triggered by carbachol at its EC20; 310,000 tested, 0.45% active; B-score at 10 µM;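 active means B-score, a plate-corrected calcium signal, over three deviations above library mean, with baseline fluorescence within five deviations of library mean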;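 further: RGS4 expression induced by doxycycline in cells with stable M3 receptor; B-score is computed from the integrated fluorescence ratio over baseline after carbachol; higher B-score means a larger calcium signal and so more RGS4 inhibition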
Target sequence (P49798 whole entry, looked up): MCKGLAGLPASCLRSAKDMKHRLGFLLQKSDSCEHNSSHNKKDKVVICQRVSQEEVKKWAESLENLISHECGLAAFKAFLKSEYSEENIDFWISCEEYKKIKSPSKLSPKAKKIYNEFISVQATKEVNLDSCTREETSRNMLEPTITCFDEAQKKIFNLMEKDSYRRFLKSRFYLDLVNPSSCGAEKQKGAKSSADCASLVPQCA
MrgX1 antag conf: confirmation of human MrgX1 receptor antagonists | shares compounds with MrgX1 antag | MrgX1-HEK293, BAM8-22 calcium flux, Fluo-4; hits give low values | remaining BAM8-22 calcium response % of control (hits give low values), % at 10 µM | 2,300 tested, 19% active | AID 602420;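 active means remaining agonist calcium response no higher than 100% minus 3 SD of agonist-only control wells, with starting fluorescence near control levels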;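 further: agonist BAM8-22 given at a near maximal EC90 to ECmax level; peak minus minimum fluorescence divided by baseline after agonist addition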
HEK293 Ca flux: activity in parental HEK293 cells lacking MrgX1 | fluorescence ratio F(max-min)/F0 at 10 µM | Fluo-4 calcium fluorescence, FDSS | 4,000 tested, 2% active | AID 624111 | shares compounds with MrgX1 antag;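 active means duplicate-averaged calcium fluorescence ratio at least three times the standard deviation of buffer wells, a nonspecific response in parental cells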
HEK293 Ca counter: activity in parental HEK293 cells without MrgX1; shares compounds with MrgX1 antag; parental HEK293 calcium flux, Fluo-4 fluorescence ratio; hits give high values; fluorescence ratio F(max-min)/F0 at 10 µM; 4,000 tested, 0.4% active;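 active means calcium fluorescence ratio, averaged over duplicates, at least 3 SD of the buffer-well ratio, meaning a nonspecific response in receptor-free cells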;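 further: untransfected parental HEK293 lacking MrgX1 used as counterscreen for MrgX1 allosteric activators; fluorescence change taken during the second addition on a kinetic imager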
HEK293 Ca cntr2: counter-screen for MrgX1 activators: effect in parental HEK293 cells. shares compounds with MrgX1 antag. Fluo-4 calcium fluorescence (FDSS); hits give high values. fluorescence ratio F(max-min)/F0 at 10 µM. 4,000 tested, 8.7% active. AID 624115;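 active means calcium fluorescence ratio at least three times the spread of buffer wells, meaning a non-specific response in parental cells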
* marks the source's active call; other numbers are inactive results; i = inactive; . = no result given.

SMILES	MrgX1 ag	MrgX1 antag	RGS4 pot	MrgX1 allo act	RGS4 block	MrgX1 antag conf	HEK293 Ca flux	HEK293 Ca counter	HEK293 Ca cntr2
CCN(CC(=O)Nc1ccc2c(c1)OCCO2)C(=O)C1CC(=O)N(c2ccc(OC)cc2OC)C1 (stereo unspecified)	i	i	i	i	i	.	.	.	.
CCOc1c2ccoc2nc2c(OC)c(OC)ccc12	i	-5.7*	i	i	i	i	i	i	i
Cc1ccc(CNC(=O)C2CCC(=O)N(CCc3cccc(F)c3)C2)cc1 (stereo unspecified)	i	i	i	i	i	.	.	.	.
Cc1ccc(N2C(=O)CC(Sc3nc(C)cc(C)n3)C2=O)cc1 (stereo unspecified)	i	i	i	i	i	.	.	.	.
CCc1ccc(NC(=O)CCC(=O)N2CCSc3ccccc32)cc1	i	-5.2*	i	i	i	i	i	i	i
O=C(NCCNc1ccc([N+](=O)[O-])cc1)c1cccs1	i	i	i	i	i	.	.	.	.
Cc1ccc(S(=O)(=O)N2CCC(C(=O)N3CCC(C(=O)NCc4cccnc4)CC3)CC2)cc1	i	-6.6*	i	i	i	85%*	i	i	i
Cc1cc(N)nc2nc(C(F)(F)F)nn12	i	i	i	i	i	.	.	.	.
c1ccc2c(c1)ccc1nnnn12	i	i	i	i	i	.	.	.	.
CC12COC3(C(=O)Nc4cccnc4)CC1CCC32C (stereo unspecified)	i	i	i	i	i	.	.	.	.
CSc1ccccc1OCc1cc(C(=O)N2CCC(c3ccncc3)CC2)no1	i	-6.1*	i	i	i	80%*	i	i	i
CCCCC(=O)Nc1cc(Cl)ccc1C(=O)O	i	i	i	i	i	.	.	.	.
O=C(Nc1ccc(F)c(Cl)c1)Nc1cnccn1	i	-6.2*	i	i	i	i	i	i	i
CC1Cc2ccccc2N1C(=O)CSc1nc2ccccc2n1CC(=O)N1CCOCC1 (stereo unspecified)	i	-4.6*	i	i	i	i	i	i	i
Cc1nc(N2CCN(Cc3ccccc3)CC2)nc2c1C(=O)CC(C)C2 (stereo unspecified)	i	i	i	i	i	.	.	.	.
Cc1ccc(NC(=O)c2ccccc2)cc1	i	-4.7*	i	i	i	i	i	i	i
CC12CCC(C(=O)Nc3nccs3)(OC1=O)C2(C)C (stereo unspecified)	i	i	i	i	i	.	.	.	.
CC(C)=CC1C(C(=O)Nc2ccc(S(=O)(=O)N3CCOCC3)cc2)C1(C)C (stereo unspecified)	i	i	i	i	i	.	.	.	.
Cc1ccc(O)c(NC(=S)NC(=O)Cc2ccc(Cl)cc2)c1	i	-24*	-7.5*	i	i	27%*	i	i	i
Cc1ccc(S(=O)(=O)Nc2cc3c4c(c2)CCC(=O)N4CCC3)cc1	i	i	i	i	i	.	.	.	.
CCOc1ccc(N2C(=O)CC(Sc3n[nH]c(-c4ccccc4)n3)C2=O)cc1 (stereo unspecified)	i	-5*	i	i	i	i	i	i	i
COC(=O)CCc1c(C)c(C(=O)c2ccc(F)cc2)c2ccccn12	i	-5.7*	i	i	i	i	i	i	i
COc1ccc(Cn2c(C)ccc2C)cc1	i	-6.3*	i	i	i	i	i	i	i
CS(=O)(=O)N(Cc1ccc(Cl)cc1)c1ccc(C(=O)NCCC2=CCCCC2)cc1	i	-5.4*	i	i	i	i	i	i	i
Oc1ccc(N2CCN(C(c3ccncc3)c3nnnn3C3CCCC3)CC2)cc1 (stereo unspecified)	i	-8.1*	i	i	i	i	i	i	i
SMILES	MrgX1 ag	MrgX1 antag	RGS4 pot	MrgX1 allo act	RGS4 block	MrgX1 antag conf	HEK293 Ca flux	HEK293 Ca counter	HEK293 Ca cntr2
CC(C)CCNC(=O)c1cc(-c2ccncc2)nc2ccc(S(=O)(=O)N3CCOCC3)cc12	i	-8.3*	i	i	i	i	i	i	i
C#CCOc1c(Cl)cc(/C=C2/C(=O)ON=C2C)cc1OC	i	i	i	i	i	.	.	.	.
CCOC(=O)C1(C)Oc2ccc(S(=O)(=O)CC)cc2NC1=O (stereo unspecified)	i	i	i	i	i	.	.	.	.
Cc1cc(NCCCO)n2nc(-c3cccs3)cc2n1	i	i	i	i	i	.	.	.	.
CCOc1ccc(N2CC(C(=O)N3CCN(c4ccccn4)CC3)CC2=O)cc1 (stereo unspecified)	i	-6.7*	i	i	i	i	i	i	i
CN(CC(=O)Nc1cccc(Cl)c1)S(=O)(=O)c1ccc2[nH]c(=O)oc2c1	i	i	i	i	i	.	.	.	.
CN(C)CCCNC(=S)N(CCO)Cc1cc2cc3c(cc2[nH]c1=O)OCO3	i	i	i	i	i	.	.	.	.
O=C(COc1cccc(NC(=O)c2cccs2)c1)c1ccc(F)cc1	i	-4.9*	i	i	i	i	i	i	i
COC(=O)NNC(=O)c1ccc(Cl)cc1Cl	i	i	i	i	i	.	.	.	.
CC(=O)CCc1oc2ccc([N+](=O)[O-])cc2c1-c1ccc(C)o1	i	i	i	i	i	.	.	.	.
COc1ccc(C(=O)CC(=O)C(=O)Nc2ccc(OC)c(Cl)c2)cc1	i	-5.1*	i	i	i	i	i	i	i
CC(C)[C@@H](C(=O)OCC(=O)Nc1ccc2c(c1)OCO2)N1C(=O)c2ccccc2C1=O	i	-5.3*	i	i	i	i	i	i	i
CCc1cccc(C)c1NC(=O)C1=C(C(=O)O)CCCC1	i	-7.8*	i	i	i	i	i	i	i
CSc1ccc(NC(=O)N2CC=C(n3c(=O)[nH]c4ccccc43)CC2)cc1	i	-4.7*	i	i	i	i	i	i	i
